According to ChEMBL document CHEMBL3243938, “Mercapto heterocyclic carboxylic acids, analogues of 3-mercaptopicolinic acid” (J Med Chem, 1977):
Active and inactive are the calls of the source. The calls are words filed in the database; no cut-off is given here.

Legend:
[1] = system: Rattus norvegicus; experiment: Hypoglycemic activity in 48-hrs fasted rat assessed as decrease in blood glucose level at 200 mg/kg, po after 1 hr; format: functional
Summary of the method: (§1)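 Male rats of about 200 g were fasted 48 h. A zero-time tail-vein blood sample was taken on the morning of the test, then compound was given ip as a suspension in 0.9% saline or orally as a suspension in 0.5% tragacanth. Vehicle-only rats served as controls. Tail-vein blood was sampled at 1, 2 and 4 h for glucose.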

[2] = system: Rattus norvegicus; experiment: Hypoglycemic activity in 48-hrs fasted rat assessed as decrease in blood glucose level at 200 mg/kg, po after 2 hrs; format: functional; summary of the method: as §1
[3] = system: Rattus norvegicus; experiment: Hypoglycemic activity in 48-hrs fasted rat assessed as decrease in blood glucose level at 200 mg/kg, po after 4 hrs; format: functional; summary of the method: as §1
[4] = system: Rattus norvegicus; experiment: Hypoglycemic activity in 48-hrs fasted rat assessed as decrease in blood glucose level at 200 mg/kg, ip after 1 hr; format: functional; details: route intraperitoneal; summary of the method: as §1
[5] = system: Rattus norvegicus; experiment: Toxicity in 48-hrs fasted rat assessed as mortality at 200 mg/kg, ip after 4 hrs; format: organism-based; parameters: dose 200 mg/kg, route intraperitoneal; details: in vivo
Summary of the method: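 Male rats, about 200 g, fasted 48 h before dosing. Given ip as a suspension in 0.9% saline; vehicle-only group run as controls. Tail-vein blood taken at time zero and at 1, 2 and 4 h after dosing.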

[6] = system: Rattus norvegicus; experiment: Hypoglycemic activity in 48-hrs fasted rat assessed as decrease in blood glucose level at 200 mg/kg, ip after 2 hrs; format: functional; details: route intraperitoneal; summary of the method: as §1
[7] = system: Rattus norvegicus; experiment: Hypoglycemic activity in 48-hrs fasted rat assessed as decrease in blood glucose level at 300 mg/kg, po measured up to 4 hrs after drug administration; format: functional, organism-based; parameters: dose 300 mg/kg; summary of the method: as §1
[8] = system: Rattus norvegicus; experiment: Hypoglycemic activity in 48-hrs fasted rat assessed as decrease in blood glucose level at 300 mg/kg, ip measured up to 4 hrs after drug administration; format: functional, organism-based; parameters: dose 300 mg/kg; summary of the method: as §1

| SMILES | Activity [7] | Activity [8] | other results |
| --- | --- | --- | --- |
| CCCCNC(=O)NS(=O)(=O)c1ccc(C)cc1 [TOLBUTAMIDE] | – | – | inhibition in vivo at 200 mg/kg [1]: 28%; inhibition in vivo at 200 mg/kg [2]: 47%; inhibition in vivo at 200 mg/kg [3]: 48% |
| O=C(O)c1[nH]c2ccccc2c1S | – | – | inhibition in vivo at 200 mg/kg [4]: 45%; Activity [5]: Toxic; inhibition in vivo at 200 mg/kg [6]: 51% |
| O=C(O)c1nccnc1S | inactive | inactive | – |
| O=C(O)c1ncc(S)cc1S | inactive | inactive | – |
| CS(=O)(=O)c1cccnc1C(=O)O | inactive | inactive | – |
| O=C(O)c1ncc2ccccc2c1S | inactive | inactive | – |
| O=C(O)c1nc2ccccc2cc1S | inactive | inactive | – |
| C[S+]([O-])c1cccnc1C(=O)O (centres undefined) | inactive | inactive | – |
| O=C(O)c1nc(C(=O)O)c(S)cc1S | inactive | inactive | – |
| O=C(O)c1ccc(S)c(C(=O)O)n1 | inactive | inactive | – |
| CCOC(=O)c1ncsc1S | inactive | inactive | – |
